Each block holds one molecule with its values, some of them ahead of it.
Experiments:
[1] = biological target: T1, BRD4(1) (Homo sapiens, UniProt O60885); assay: Thermal shift assay; type: binding
[2] = biological target: T1, BRD4(1); assay: Alphascreen assay against BRD4; type: biochemical
[3] = system: c-Myc; assay: Western blotting of c-Myc in MV4-11; type: cell-based, human; details: MV4-11, 48 h, Western blot
Procedure, shortened: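 MV4-11 cells treated 48 h with several compound concentrations, then lysed 30 min on ice in RIPA with PMSF and cleared at 12,000 r/min, 4 °C. Protein quantified by BCA, run on 8% SDS-PAGE, blotted to PVDF and blocked in 5% milk/TBST. Probed with anti-c-Myc (1:1000, 4 °C overnight) and HRP anti-rabbit (1:50000, 1 h), then ECL. Densitometry relative to GAPDH; ANOVA/Tukey.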

[4] = system: MV4-11 cells; assay: Apoptosis analysis by flow cytometry; type: cell-based, human; details: MV4-11, 1 μM, 5 μM and 10 μM vs control
Procedure, shortened: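 Harvested cells washed in cold PBS and resuspended at 10^6/mL in 1× Annexin binding buffer. Stained with Alexa Fluor 488 Annexin V plus propidium iodide (100 μg/mL working solution) for 15 min at room temperature in the dark, then analysed by flow cytometry. Groups compared by one-way ANOVA with Tukey's test.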

[5] = system: c-Myc; assay: qRT-PCR of c-Myc mRNA in MV4-11; type: cell-based, human; details: MV4-11, 48 h, 1 μM, 5 μM and 10 μM vs control
Procedure, shortened: (§1)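 Log-phase cells seeded at 5000 per well, grown 12 h, then given a range of test compound concentrations for 48 h, in triplicate wells. RNA extracted with TRIzol; reverse transcription with iScript (25 °C 5 min, 42 °C 30 min, 85 °C 5 min). EvaGreen qPCR used gene-specific primers. Expression by 2−ΔΔCt, normalised to GAPDH; one-way ANOVA with Tukey's test.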

[6] = system: CDK6; assay: qRT-PCR of CDK6 mRNA in MV4-11; type: cell-based, human; details: MV4-11, 48 h, 1 μM, 5 μM and 10 μM vs control
Procedure, shortened: as §1

[7] = system: MV4-11 cells; assay: Cell cycle analysis by flow cytometry; type: cell-based, human; details: MV4-11, 48 h
Procedure, shortened: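 Cells seeded at 5 × 10^3 per well, grown 12 h, then exposed to graded test compound concentrations or DMSO for 48 h at 37 °C. Fixed overnight in 70% ethanol at 4 °C. RNase A (about 50 μg/mL final) at 37 °C for 30 min, then PI (about 65 μg/mL final) on ice in the dark for 30 min. Flow cytometry within 1 h; one-way ANOVA with Tukey's test.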

binding activity to BRD4 (TSA), in words [1]: moderate activity
Compound: CCc1noc2cc(OC)c(NS(=O)(=O)c3ccccc3)cc12 [Compound 11d, N-(3-Ethyl-6-methoxybenzo[d]isoxazol-5-yl)benzenesulfonamide]

IC50 [2]: 94 nM
Compound: CCc1noc2cc(OC)c(NS(=O)(=O)c3ccccc3OC)cc12 [Compound 11h, N-(3-Ethyl-6-methoxybenzo[d]isoxazol-5-yl)-2-methoxybenzenesulfonamide]

Compound: CCc1noc2cc(OC)c(NS(=O)(=O)c3ccc(OC)cc3)cc12 [Compound 11r, N-(3-Ethyl-6-methoxybenzo[d]isoxazol-5-yl)-4-methoxybenzenesulfonamide]
c-Myc expression at the protein level [3]: remarkable dose-dependent decrease
apoptosis rate, in words [4]: significantly increased
mRNA expression of c-Myc [5]: decreased significantly
mRNA expression of CDK6 [6]: decreased significantly
cell cycle arrest, in words [7]: induce cell cycle arrest in G0/G1 phase in a dose-dependent manner

binding activity to BRD4 (TSA), in words [1]: good binding activities
Compound: CCc1noc2cc(OC)c(NS(=O)(=O)c3cccs3)cc12 [Compound 11y, N-(3-Ethyl-6-methoxybenzo[d]isoxazol-5-yl)thiophene-2-sulfonamide]

binding activity to BRD4 (TSA), in words [1]: good binding activities
Compound: CCc1noc2cc(OC)c(NS(=O)(=O)c3cccnc3)cc12 [Compound 11z, N-(3-Ethyl-6-methoxybenzo[d]isoxazol-5-yl)pyridine-3-sulfonamide]

binding activity to BRD4 (TSA), in words [1]: moderate binding activity
Compound: CCc1noc2cc(OC)c(NS(=O)(=O)CC)cc12 [Compound 11a, N-(3-Ethyl-6-methoxybenzo[d]isoxazol-5-yl)ethanesulfonamide]

— article PMC8905034 (Acta Pharmacologica Sinica, 2022)
